Experimental data published in ChEMBL document CHEMBL1131251, “Inhibition of in vitro and in vivo HIV replication by a distamycin analogue that interferes with chemokine receptor function: a candidate for chemotherapeutic and microbicidal application” (J Med Chem, 1998).

Experiments:
Conditions in all cases: HEK293; concentration not given here
[1] = molecular target: C-C chemokine receptor type 5 (Homo sapiens) (UniProt P51681); experiment: The compound was tested for inhibition of Chemokine (MIP-1Alpha) binding against C-C chemokine receptor type 5 transfected in HEK 293 cells; type: cell-based
Summary of the method: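 Competition binding in HEK-293 cells transfected with the named receptor, at 1 × 10^6 cells/mL in RPMI 1640 with 1% BSA and 5 mM HEPES pH 8.0. Cells were mixed with 0.2 ng/assay radiolabeled chemokine plus test compound at a single concentration of 200 μM, rotated 45 min at room temperature, then spun through a 10% sucrose/PBS cushion. Cell-bound radioactivity was gamma-counted; triplicates, n ≥ 2; t-test against a drug-free control.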

[2] = molecular target: C-C chemokine receptor type 5 (Homo sapiens) (UniProt P51681); experiment: The compound was tested for inhibition of Chemokine (RANTES) binding against C-C chemokine receptor type 5 transfected in HEK 293 cells; type: cell-based
Summary of the method: (§1)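 CCR5 stably transfected HEK-293 cells at 1 × 10^6 cells/mL in RPMI 1640, 1% BSA, 5 mM HEPES pH 8.0. Constant radiolabeled chemokine (0.2 ng/assay) plus competitor at a single 200 μM concentration. Rotated 45 min at room temperature, spun through a 10% sucrose/PBS cushion, and cell-bound radioactivity gamma-counted. Inhibition measured against a drug-free control; triplicate, n ≥ 2.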

[3] = molecular target: C-C chemokine receptor type 5 (Homo sapiens) (UniProt P51681); experiment: The compound was tested for inhibition of Chemokine (MIP-1Beta) binding against C-C chemokine receptor type 5 transfected in HEK 293 cells; type: cell-based; summary of the method: as §1
CXCR2 (Homo sapiens) [4] = experiment: The compound was tested for inhibition of Chemokine r (IL-8) binding against CXCR2 transfected in HEK 293 cells
CXCR2 (Homo sapiens) [5] = experiment: The compound was tested for inhibition of Chemokine (IL-8) binding against CXCR2 transfected in HEK 293 cells

C-C chemokine receptor type 5 (Homo sapiens), sequence (P51681 whole entry, looked up): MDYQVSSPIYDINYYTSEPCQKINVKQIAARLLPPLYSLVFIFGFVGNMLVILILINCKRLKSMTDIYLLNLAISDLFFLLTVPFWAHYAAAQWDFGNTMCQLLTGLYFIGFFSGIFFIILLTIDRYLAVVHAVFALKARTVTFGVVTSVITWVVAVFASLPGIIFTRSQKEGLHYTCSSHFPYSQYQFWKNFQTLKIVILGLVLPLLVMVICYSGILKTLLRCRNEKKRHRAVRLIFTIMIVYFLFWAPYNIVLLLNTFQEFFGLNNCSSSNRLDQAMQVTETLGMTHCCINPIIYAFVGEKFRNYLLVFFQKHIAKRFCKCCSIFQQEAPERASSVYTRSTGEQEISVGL

inhibition [1] [%]	inhibition [2] [%]	inhibition [3] [%]	inhibition (CXCR2 (Homo sapiens) [4]) [%]	inhibition (CXCR2 (Homo sapiens) [5]) [%]	SMILES
9.5	-1	6.6	0.3		Cn1cc(N)cc1C(=O)Nc1ccc(S(=O)(=O)O)c2cc(S(=O)(=O)O)ccc12
6.5	-3.1			5.4	Cn1cc(NC(=O)c2cc(NC(=O)Nc3c[nH]c(C(=O)Nc4cc(C(=O)Nc5ccc(S(=O)(=O)O)c6cccc(S(=O)(=O)O)c56)n(C)c4)c3)c[nH]2)cc1C(=O)Nc1ccc(S(=O)(=O)O)c2cccc(S(=O)(=O)O)c12
